Experimental data as given in ChEMBL document CHEMBL1140046, “Novel and potent inhibitors of 5-lipoxygenase product synthesis based on the structure of pirinixic acid” (J Med Chem, 2008).
Activity calls are given as the source filed them. The rule behind the calls is not given here.

Columns and labels:
[1] = biological target: T1, Polyunsaturated fatty acid 5-lipoxygenase (Homo sapiens) (UniProt P09917); assay: Inhibition of 5-lipoxygenase in human intact polymorphonuclear leukocytes assessed as suppression of A23187-induced product formation at 10 uM; parameters: scale not given: the % may be the effect or the level left
T1 sequence (whole entry): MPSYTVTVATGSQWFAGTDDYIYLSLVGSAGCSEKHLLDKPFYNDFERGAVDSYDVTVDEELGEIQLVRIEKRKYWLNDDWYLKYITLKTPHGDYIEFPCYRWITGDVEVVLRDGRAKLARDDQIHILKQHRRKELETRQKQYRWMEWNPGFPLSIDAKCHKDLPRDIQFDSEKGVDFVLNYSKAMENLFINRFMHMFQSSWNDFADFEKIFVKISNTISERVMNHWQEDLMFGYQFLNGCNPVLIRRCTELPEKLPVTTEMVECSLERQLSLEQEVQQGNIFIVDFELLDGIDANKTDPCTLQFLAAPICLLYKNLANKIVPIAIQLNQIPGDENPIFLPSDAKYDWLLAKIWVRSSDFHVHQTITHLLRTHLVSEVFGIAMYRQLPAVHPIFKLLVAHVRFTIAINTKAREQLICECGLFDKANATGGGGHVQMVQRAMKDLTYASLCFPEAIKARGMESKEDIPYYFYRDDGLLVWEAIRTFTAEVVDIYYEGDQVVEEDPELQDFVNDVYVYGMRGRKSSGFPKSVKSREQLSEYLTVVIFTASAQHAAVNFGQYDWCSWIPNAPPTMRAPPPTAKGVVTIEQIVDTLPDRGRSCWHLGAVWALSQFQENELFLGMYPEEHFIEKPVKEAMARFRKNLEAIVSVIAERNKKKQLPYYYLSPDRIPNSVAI
Method in brief: (§1)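 Human PMNL were isolated from donor venous blood by dextran sedimentation, Nycoprep centrifugation and hypotonic lysis. 5 × 10^6 cells in 1 mL PBS pH 7.4 with 1 mg/mL glucose and 1 mM CaCl2 were preincubated 15 min at RT. Stimulation was with 2.5 µM A23187 plus 20 µM AA for 10 min at 37 °C. Methanol stop, PGB1 internal standard, HPLC of LTB4, its all-trans isomers and 5-H(P)ETE.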

[2] = biological target: T2, Polyunsaturated fatty acid 5-lipoxygenase (Homo sapiens, UniProt P09917); assay: Inhibition of 5-lipoxygenase in human intact polymorphonuclear leukocytes assessed as suppression of A23187-induced product formation
T2 sequence (P09917 whole entry): T1 sequence (whole entry)
Method in brief: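 Same PMNL assay: 15 min RT preincubation, then 2.5 µM A23187 plus 20 µM exogenous AA for 10 min at 37 °C. HPLC read-out as ng 5-LO products per 10^6 cells. IC50 approximated by linear interpolation around 50% activity from 4-5 concentrations; mean ± SE, n = 3-5.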

[3] = biological target: T1, Polyunsaturated fatty acid 5-lipoxygenase (Homo sapiens); assay: Inhibition of 5-lipoxygenase in human intact polymorphonuclear leukocytes assessed as suppression of A23187-induced product formation at 1 uM; parameters: scale not given: the % may be the effect or the level left; method in brief: as §1
[4] = biological target: T1, Polyunsaturated fatty acid 5-lipoxygenase (Homo sapiens); assay: Inhibition of human recombinant 5-lipoxygenase expressed in Escherichia coli MV1190 assessed as suppression of CaCl2/arachidonic acid-induced product formation at 30 uM; parameters: scale not given: the % may be the effect or the level left
[5] = biological target: T2, Polyunsaturated fatty acid 5-lipoxygenase; assay: Inhibition of human recombinant 5-lipoxygenase expressed in Escherichia coli MV1190 assessed as suppression of CaCl2/arachidonic acid-induced product formation
[6] = biological target: T1, Polyunsaturated fatty acid 5-lipoxygenase (Homo sapiens); assay: Inhibition of human recombinant 5-lipoxygenase expressed in Escherichia coli MV1190 assessed as suppression of CaCl2/arachidonic acid-induced product formation at 1 uM; parameters: scale not given: the % may be the effect or the level left

Compound | Activity [1] | IC50 [2] | Activity [3] | Activity [4] | IC50 [5] | Activity [6]
O=C(O)CSc1nc(Cl)cc(Nc2cccc3c2CCC3)n1 | 14.5% | 3900 nM | 71.1% | – | – | –
CCOC(=O)C(C)Sc1nc(Cl)cc(Nc2cccc(C)c2C)n1 (configuration not stated) | 22.8% | – | inactive | – | – | –
CCOC(=O)CSc1nc(Cl)cc(Nc2ccc3ncccc3c2)n1 | 12.3% | 2600 nM | 86.3% | – | – | –
CCOC(=O)C(Sc1nc(Cl)cc(Nc2cccc(C)c2C)n1)c1ccccc1 (configuration not stated) | 18.7% | 1800 nM | 53.1% | – | – | –
CCOC(=O)C(Sc1nc(Cl)cc(Nc2ccc3ncccc3c2)n1)c1ccccc1 (configuration not stated) | 3.5% | 1200 nM | 52.7% | – | – | –
CCCCCCC(Sc1nc(Cl)cc(NCc2ccc3ncccc3c2)n1)C(=O)OCC (configuration not stated) | 11.4% | 1400 nM | 57.4% | 56% | 37000 nM | 70.7%
CCCCCCC(Sc1nc(Cl)cc(Nc2ccc3ncccc3c2)n1)C(=O)OCC (configuration not stated) | 4% | 600 nM | 27.9% | 43.8% | 19000 nM | 68.2%
Cc1cccc(Nc2cc(Cl)nc(SC(C)C(=O)O)n2)c1C (configuration not stated) | inactive | – | inactive | – | – | –
Cc1cccc(Nc2cc(Cl)nc(SCC(=O)O)n2)c1C | inactive | – | inactive | – | – | –
CC(=O)N(O)C/C=C/c1cccc(Oc2ccccc2)c1 | – | – | 3.3% | – | – | 10.8%
CCOC(=O)CSc1nc(Cl)cc(Oc2ccc3ncccc3c2)n1 | 77.6% | – | inactive | – | – | –
CCOC(=O)CSc1nc(Cl)cc(OCc2ccc3ncccc3c2)n1 | 3.9% | – | 80% | – | – | –
CCCCC(Sc1nc(Cl)cc(Nc2ccc3ncccc3c2)n1)C(=O)O (configuration not stated) | 50% | – | inactive | – | – | –
CCCCCCC(Sc1nc(Cl)cc(Oc2ccc3ncccc3c2)n1)C(=O)O (configuration not stated) | 10.7% | – | 91.4% | 72.6% | – | 93.7%
CCCCCCC(Sc1nc(Cl)cc(Oc2ccc3ncccc3c2)n1)C(=O)OCC (configuration not stated) | 4.5% | 1700 nM | 67.4% | 59.2% | – | 79.1%
CCOC(=O)C(C)Sc1nc(Cl)cc(Nc2ccc3ncccc3c2)n1 (configuration not stated) | 12% | – | inactive | – | – | –
O=C(O)CSc1nc(Cl)cc(Oc2ccc3ncccc3c2)n1 | inactive | – | inactive | – | – | –
CCCCCCC(Sc1nc(Cl)cc(NCc2ccc3ncccc3c2)n1)C(=O)O (configuration not stated) | 26.7% | – | 87.6% | 51% | 31000 nM | 95.6%
CCOC(=O)CSc1nc(Cl)cc(Nc2cccc(C)c2C)n1 | 77.7% | – | 76.9% | – | – | –
CC(Sc1nc(Cl)cc(Nc2ccc3ncccc3c2)n1)C(=O)O (configuration not stated) | inactive | – | inactive | – | – | –
CCCCCCC(Sc1nc(Cl)cc(Nc2ccc3ncccc3c2)n1)C(=O)O (configuration not stated) | 20.1% | – | inactive | 52.7% | 34000 nM | 95.4%
CCCCCCC(Sc1nc(Cl)cc(Nc2cccc(C)c2C)n1)C(=O)O (configuration not stated) | 28.9% | 4100 nM | 64.3% | – | – | –
O=C(O)CSc1nc(Cl)cc(Nc2ccc3ncccc3c2)n1 | inactive | – | inactive | – | – | –
CCOC(=O)CSc1nc(Cl)cc(Nc2cccc3c2CCC3)n1 | 8.9% | 3200 nM | 65.2% | – | – | –
CCCCC(Sc1nc(Cl)cc(Nc2ccc3ncccc3c2)n1)C(=O)OCC (configuration not stated) | 1.6% | 1100 nM | 51.8% | – | – | –
CCCCCCC(Sc1nc(Cl)cc(Nc2cccc(C)c2C)n1)C(=O)OCC (configuration not stated) | 30.5% | – | 84.9% | – | – | –
Cc1cccc(Nc2cc(Cl)nc(SC(C(=O)O)c3ccccc3)n2)c1C (configuration not stated) | inactive | – | inactive | – | – | –
O=C(O)C(Sc1nc(Cl)cc(Nc2ccc3ncccc3c2)n1)c1ccccc1 (configuration not stated) | 69.1% | – | inactive | – | – | –
